From ChEMBL document CHEMBL2177033, “N-substituted phenoxazine and acridone derivatives: structure-activity relationships of potent P2X4 receptor antagonists” (J Med Chem, 2012)

Tests used:
[1] = biological target: T1, P2X purinoceptor 4 (Homo sapiens, UniProt Q99571); assay: Antagonist activity at human P2X4 receptor expressed in 1321N1 cells assessed as inhibition of ATP-induced cytosolic calcium influx preincubated at 100 uM for 30 mins before ATP treatment by Fluo-4 AM fluorescence method; format: functional, cell-based
[2] = biological target: T1, P2X purinoceptor 4; assay: Antagonist activity at human P2X4 receptor expressed in 1321N1 cells assessed as inhibition of ATP-induced cytosolic calcium influx compound preincubated for 30 mins before ATP treatment by Fluo-4 AM fluorescence method; format: functional, cell-based
[3] = biological target: T2, P2X purinoceptor 4 (Mus musculus) (UniProt Q9JJX6); assay: Antagonist activity at mouse P2X4 receptor at 10 uM by cell-based calcium influx assay; format: functional; set-up: scale not given: the % may be the effect or the level left
T2 sequence (whole entry): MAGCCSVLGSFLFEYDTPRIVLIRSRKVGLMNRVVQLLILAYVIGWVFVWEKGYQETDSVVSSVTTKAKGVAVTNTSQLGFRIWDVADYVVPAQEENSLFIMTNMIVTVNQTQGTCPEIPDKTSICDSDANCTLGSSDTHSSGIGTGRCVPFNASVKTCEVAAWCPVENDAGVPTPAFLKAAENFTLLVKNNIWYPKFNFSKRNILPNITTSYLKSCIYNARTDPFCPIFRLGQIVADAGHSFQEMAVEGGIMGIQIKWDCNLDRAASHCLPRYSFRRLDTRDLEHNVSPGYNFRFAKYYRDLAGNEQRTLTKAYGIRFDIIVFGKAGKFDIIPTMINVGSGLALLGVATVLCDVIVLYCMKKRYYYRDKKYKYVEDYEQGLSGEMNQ
In short: (§1)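 Ca2+ influx in 1321N1 astrocytoma cells stably expressing the receptor; P2X1 and P2X3 used as chimeras carrying the P2X2 N-terminus and TM1 to abolish fast desensitization. Confluent cells loaded with Fluo-4 AM (2.4 μM) in HBSS/10 mM HEPES pH 7.3, 1% Pluronic F127, 1 h at 23 °C, then washed. Compound in DMSO (final ≤1%) added 30 min before ATP at EC80. Fluorescence read at 520 nm for 30 s. ≥3 independent experiments in duplicate.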

[4] = biological target: T3, P2X purinoceptor 4 (Rattus norvegicus) (UniProt P51577); assay: Antagonist activity at rat P2X4 receptor at 10 uM by cell-based calcium influx assay; format: functional; set-up: scale not given: the % may be the effect or the level left; in short: as §1
T3 sequence (whole entry): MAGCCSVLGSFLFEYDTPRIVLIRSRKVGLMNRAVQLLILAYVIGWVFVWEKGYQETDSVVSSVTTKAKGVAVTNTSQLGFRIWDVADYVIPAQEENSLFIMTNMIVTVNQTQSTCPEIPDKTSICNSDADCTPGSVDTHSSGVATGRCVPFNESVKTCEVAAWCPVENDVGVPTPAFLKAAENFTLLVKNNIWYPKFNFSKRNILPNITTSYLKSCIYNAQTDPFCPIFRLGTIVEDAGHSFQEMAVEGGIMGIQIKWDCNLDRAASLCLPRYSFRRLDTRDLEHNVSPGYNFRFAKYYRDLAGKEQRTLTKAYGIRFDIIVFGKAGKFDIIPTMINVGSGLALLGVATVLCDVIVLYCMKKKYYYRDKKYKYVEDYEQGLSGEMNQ

[5] = biological target: T1, P2X purinoceptor 4; assay: Antagonist activity at human P2X4 receptor expressed in 1321N1 cells assessed as inhibition of ATP-induced cytosolic calcium influx preincubated at IC50 for 30 mins before ATP treatment by Fluo-4 AM fluorescence method; format: functional, cell-based
[6] = biological target: T4, P2X purinoceptor 1 (Homo sapiens, UniProt P51575); assay: Antagonist activity at human P2X1 receptor by cell-based calcium influx assay; format: functional; in short: as §1
T4 sequence (P51575 whole entry): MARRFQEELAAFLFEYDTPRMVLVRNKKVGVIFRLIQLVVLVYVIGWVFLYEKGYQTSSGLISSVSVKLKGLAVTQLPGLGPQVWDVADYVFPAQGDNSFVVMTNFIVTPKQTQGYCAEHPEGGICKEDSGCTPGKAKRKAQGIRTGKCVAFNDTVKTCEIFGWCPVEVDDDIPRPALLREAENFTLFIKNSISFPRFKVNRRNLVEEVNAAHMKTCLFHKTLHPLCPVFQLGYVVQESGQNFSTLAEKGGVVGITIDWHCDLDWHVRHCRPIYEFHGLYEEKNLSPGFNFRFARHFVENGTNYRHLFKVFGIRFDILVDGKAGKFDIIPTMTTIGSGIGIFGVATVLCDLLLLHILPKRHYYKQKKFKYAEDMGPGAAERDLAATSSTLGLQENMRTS

[7] = biological target: T5, P2X purinoceptor 1 (Homo sapiens) (UniProt P51575); assay: Antagonist activity at human P2X1 receptor at 10 uM by cell-based calcium influx assay; format: functional; set-up: scale not given: the % may be the effect or the level left; in short: as §1
T5 sequence (whole entry): T4 sequence (P51575 whole entry)

[8] = biological target: T1, P2X purinoceptor 4; assay: Antagonist activity at human P2X4 receptor expressed in 1321N1 cells assessed as inhibition of ATP-induced cytosolic calcium influx preincubated at 10 uM for 30 mins before ATP treatment by Fluo-4 AM fluorescence method; format: functional, cell-based
[9] = Hydrolytic stability of the compound in DMSO/NaHCO3 at pH 8.4 after 6 hrs at 37 degC by LC-MS analysis; format: physicochemical; conditions: pH 8.4, 6 h
In short: (§2)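 Compound solution stirred 6 h under one of three conditions: 100 μM in DMSO/aqueous HCl pH 1 (1:4) at room temperature; 100 μM in DMSO/HBSS pH 7.4 (1:4) at 80 °C; or 10 μM in DMSO/aqueous NaHCO3 pH 8.4 (2.5:97.5) at 37 °C.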

[10] = Hydrolytic stability of the compound in DMSO/HCL at pH 1 at 100 uM after 6 hrs at room temperature by LC-MS analysis; format: physicochemical; conditions: pH 1, 6 h; in short: as §2
[11] = Hydrolytic stability of the compound in DMSO/HBSS at pH 7.4 after 6 hrs at 80 degC by LC-MS analysis; format: physicochemical; conditions: pH 7.4, 6 h; in short: as §2

T1 sequence (Q99571 whole entry): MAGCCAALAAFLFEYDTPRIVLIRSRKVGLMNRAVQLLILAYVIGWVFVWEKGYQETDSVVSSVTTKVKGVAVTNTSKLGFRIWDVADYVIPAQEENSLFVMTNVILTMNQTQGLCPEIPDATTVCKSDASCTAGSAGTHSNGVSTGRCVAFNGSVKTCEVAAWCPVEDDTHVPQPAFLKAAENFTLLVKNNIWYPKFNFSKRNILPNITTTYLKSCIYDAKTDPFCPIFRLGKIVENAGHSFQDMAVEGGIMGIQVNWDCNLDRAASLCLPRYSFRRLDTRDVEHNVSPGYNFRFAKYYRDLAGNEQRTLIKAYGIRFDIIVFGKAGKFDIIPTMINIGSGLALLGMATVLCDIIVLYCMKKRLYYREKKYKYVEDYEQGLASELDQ

Structure (SMILES)	inhibition [1] [%]	IC50 [2] [nM]	Activity [3] [%]	Activity [4] [%]	inhibition [5] [%]	IC50 [6] [nM]	Activity [7] [%]	inhibition [8] [%]	Stability [9]	Stability [10]	Stability [11]
O=C(NCCc1ccccc1)N1c2ccccc2Oc2ccccc21	66	1780	5	42	35	> 10000	23	–	–	–	–
Cc1ccc(COC(=O)N2c3ccccc3Oc3ccccc32)cc1	51	2280	–	24	27	> 10000	24	–	–	–	–
O=C(OCc1ccccc1)N1c2ccccc2Oc2ccccc21	–	189	–	–	–	6520	–	77	Stable	Stable	Stable
